Reference: ChEMBL document CHEMBL2407025, “Antiplasmodial and cytotoxic flavans and diarylpropanes from the stems of Combretum griffithii” (J Nat Prod, 2013)
Active and inactive are the calls of the source. The calls are words filed in the database; no cut-off is given here.

Key:
Plasmodium falciparum [1] = assay: Antimalarial activity against Plasmodium falciparum K1 assessed as reduction in parasite growth measuring [3H]-hypoxanthine uptake by microculture radioisotope technique; type: functional, organism-based
Outline: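 P. falciparum K1 (multidrug-resistant) cultured in vitro by Trager–Jensen method. Growth inhibition read as [3H]-hypoxanthine uptake in a microculture radioisotope assay (Desjardins method). Samples tested up to a maximum final concentration of 10 μg/mL. IC50 taken as the concentration giving 50% reduction in parasite growth. Dihydroartemisinin served as reference.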

NCI-H187 = assay: Cytotoxicity against human NCI-H187 cells by colorimetric method; type: functional, cell-based
Outline: (§1)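 Human epidermoid carcinoma KB, breast cancer MCF7 and small cell lung cancer NCI-H187 lines assayed by the Skehan colorimetric method. Test samples at a maximum final concentration of 50 μg/mL. Doxorubicin served as reference. Values are reported as IC50.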

KB = assay: Cytotoxicity against human KB cells by colorimetric method; type: functional, cell-based; outline: as §1
[2] = system: Mycobacterium tuberculosis; assay: Antimycobacterial activity against Mycobacterium tuberculosis H37Ra at 50 ug/ml by MABA; type: functional, organism-based
Outline: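 M. tuberculosis H37Ra was tested in vitro by microplate Alamar Blue assay (MABA). 50 μg/mL was the highest test concentration. Isoniazid was run as the reference standard.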

MCF7 = assay: Cytotoxicity against human MCF7 cells by colorimetric method; type: functional, cell-based; outline: as §1
Plasmodium falciparum [3] = assay: Antimalarial activity against Plasmodium falciparum K1 assessed as reduction in parasite growth measuring [3H]-hypoxanthine uptake at 10 ug/ml by microculture radioisotope technique; type: functional, organism-based
[4] = Homo sapiens, MCF7, read-out: IC50

Structure (SMILES): C[C@H]1[C@@H](O)O[C@@H]2O[C@@]3(C)CC[C@H]4[C@H](C)CC[C@@H]1[C@@]24OO3 [ARTENIMOL]
- IC50 (Plasmodium falciparum [1]): 0.00142 µM

Structure (SMILES): COc1cc(OC)c2c(c1)O[C@H](c1ccc(O)c(O)c1)CC2 [(2S)-3',4'-DIHYDROXY-5,7-DIMETHOXYFLAVAN]
- IC50 (NCI-H187): 10.4 µM
- IC50 (KB): 31.8 µM
- Activity [2]: inactive
- IC50 (MCF7; [4]): 49.1 µM
- IC50 (Plasmodium falciparum [1]): 9.66 µM

Structure (SMILES): COc1cc([C@@H]2CCc3cc(OC)c(OC)cc3O2)ccc1O [(2S)-4'-HYDROXY-6,7,3'-TRIMETHOXYFLAVAN]
- Activity (Plasmodium falciparum [3]): inactive
- IC50 (NCI-H187): 125 µM
- IC50 (KB): 106 µM
- Activity [2]: inactive
- IC50 (MCF7; mcf7): Not Active

Structure (SMILES): COc1cc2c(cc1OC)O[C@H](c1ccc(O)c(O)c1)CC2 [(2S)-3',4'-DIHYDROXY-6,7-DIMETHOXYFLAVAN]
- IC50 (NCI-H187): 51.4 µM
- IC50 (KB): 43.1 µM
- Activity [2]: inactive
- IC50 (MCF7; [4]): 75 µM
- IC50 (Plasmodium falciparum [1]): 15.7 µM

Structure (SMILES): COc1cc(CCCc2c(OC)cc(O)cc2OC)ccc1O
- Activity (Plasmodium falciparum [3]): inactive
- IC50 (NCI-H187): 96 µM
- IC50 (KB): 49.3 µM
- Activity [2]: inactive
- IC50 (MCF7; [4]): 64.2 µM

Structure (SMILES): COc1cc(CCCc2cc(OC)c(O)c(OC)c2)ccc1O
- IC50 (NCI-H187): 42.1 µM
- IC50 (KB): 46 µM
- Activity [2]: inactive
- IC50 (MCF7; [4]): 72 µM
- IC50 (Plasmodium falciparum [1]): 14.5 µM

Structure (SMILES): COc1cc([C@@H]2CCc3cc(O)c(OC)cc3O2)ccc1O
- Activity (Plasmodium falciparum [3]): inactive
- IC50 (NCI-H187): 76.5 µM
- IC50 (KB): 69 µM
- Activity [2]: inactive
- IC50 (MCF7; [4]): 90.1 µM

Structure (SMILES): COc1cccc2c1C(=O)c1c(O)c3c(c(O)c1C2=O)C[C@@](O)(C(=O)CO)C[C@@H]3O[C@H]1C[C@H](N)[C@H](O)[C@H](C)O1 [DOXORUBICIN]
- IC50 (NCI-H187): 0.12 µM
- IC50 (KB): 0.38 µM

Structure (SMILES): COc1cc(CCCc2cc(O)c(OC)cc2OC)ccc1O
- Activity (Plasmodium falciparum [3]): inactive
- IC50 (NCI-H187): 34.6 µM
- IC50 (KB): 24.6 µM
- Activity [2]: inactive
- IC50 (MCF7; [4]): 23.1 µM

Structure (SMILES): COc1cc2c(cc1O)CC[C@@H](c1ccc(O)c(O)c1)O2
- IC50 (NCI-H187): 72 µM
- IC50 (KB): 24.6 µM
- Activity [2]: inactive
- IC50 (MCF7; [4]): 110 µM
- IC50 (Plasmodium falciparum [1]): 13 µM

Structure (SMILES): COc1ccc2c(c1)O[C@H](c1ccc(O)c(OC)c1)CC2 [(2S)-4'-HYDROXY-7,3'-DIMETHOXYFLAVAN]
- Activity (Plasmodium falciparum [3]): inactive
- IC50 (NCI-H187): 60.2 µM
- IC50 (KB): 97.9 µM
- Activity [2]: inactive
- IC50 (MCF7; [4]): 88.4 µM
